Data published in ChEMBL document CHEMBL4406821, “Novel dual inhibitors targeting CDK4 and VEGFR2 synergistically suppressed cancer progression and angiogenesis” (Eur J Med Chem, 2019).
The source made the active and inactive calls. The calls are words filed in the database; no cut-off is given here.

Experiments:
HeLa [1] = assay: Induction of cell cycle arrest in human HeLa cells assessed as accumulation in G2/M phase at 80 nM incubated for 36 hrs by propidium iodide staining based flow cytometry; assay type: functional
In short: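 Cells were treated with graded concentrations for 36 h, then fixed overnight in 70% ice-cold ethanol at 4°C and resuspended in PBS. Staining used 50 µg/ml PI plus 5 µg/ml RNase at 37°C for 30 min. DNA content was analysed by FACS to give G0/G1, S and G2/M fractions.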

SiHa = assay: Induction of apoptosis in human SiHa cells assessed as decrease in Bcl2 expression at 40 nM incubated for 48 hrs by Western blot analysis; assay type: functional, cell-based
In short: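 Cancer cells were exposed to graded concentrations for 48 h, washed three times in PBS and lysed in RIPA buffer. Immunoblots were probed with anti-Rb, anti-phospho-Rb, anti-Ki67 and anti-Bcl-2, each at 1:1000. β-actin served as loading control.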

HeLa [2] = assay: Induction of apoptosis in human HeLa cells assessed as decrease in Bcl2 expression at 80 nM incubated for 48 hrs by Western blot analysis; assay type: functional, cell-based
In short: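 Cells were treated for 48 h, washed three times with PBS, and lysed in RIPA buffer. Immunoblots used anti-Rb, anti-phospho-Rb, anti-Ki67 and anti-Bcl-2 (each 1:1000), with β-actin as loading control.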

[3] = biological target: Tyrosine-protein kinase receptor UFO (Homo sapiens) (UniProt P30530); assay: Inhibition of recombinant human AXL (473 to end residues) at 1 uM using KKSRGDYMTMQIG as substrate incubated for 40 mins in presence of [gamma-33P]-ATP by scintillation counting method relative to control
In short: (§1)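 Kinase panel profiling at 1 μM performed by Eurofins KinaseProfiler; percent inhibition reported as mean of two independent experiments.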

[4] = biological target: Serine/threonine-protein kinase Chk1 (Homo sapiens) (UniProt O14757); assay: Inhibition of recombinant full length human CHK1 at 1 uM using KKKVSRSGLYRSP as substrate incubated for 40 mins in presence of [gamma-33P]-ATP by scintillation counting method relative to control; in short: as §1
[5] = biological target: Tyrosine-protein kinase Fes/Fps (Homo sapiens) (UniProt P07332); assay: Inhibition of recombinant human FES (2 to end residues) at 1 uM using poly(Glu, Tyr) 4:1 as substrate incubated for 40 mins in presence of [gamma-33P]-ATP by scintillation counting method relative to control
[6] = biological target: Serine/threonine-protein kinase DCLK2 (Homo sapiens) (UniProt Q8N568); assay: Inhibition of recombinant human DCAMKL2 (376 to end residues) at 1 uM using KKLNRTLSFAEPG as substrate incubated for 40 mins in presence of [gamma-33P]-ATP by scintillation counting method relative to control
In short: (§2)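 Tested at a single 1 uM in an outsourced commercial kinase-profiling panel, read as percent inhibition. Each value is the mean of two independent experiments.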

[7] = biological target: eIF-2-alpha kinase GCN2 (Homo sapiens) (UniProt Q9P2K8); assay: Inhibition of recombinant full length human GCN2 at 1 uM using RSRSRSRSRSRSRSR as substrate incubated for 40 mins in presence of [gamma-33P]-ATP by scintillation counting method relative to control; in short: as §2
[8] = biological target: Casein kinase II subunit alpha' (Homo sapiens) (UniProt P19784); assay: Inhibition of recombinant human full length CK2alpha2 at 1 uM using RRRDDDSDDD as substrate incubated for 40 mins in presence of [gamma-33P]-ATP by scintillation counting method relative to control
[9] = biological target: Rhodopsin kinase GRK7 (Homo sapiens) (UniProt Q8WTQ7); assay: Inhibition of recombinant human full length GRK7 at 1 uM using casein as substrate incubated for 40 mins in presence of [gamma-33P]-ATP by scintillation counting method relative to control
[10] = biological target: MAP kinase-activated protein kinase 2 (Homo sapiens) (UniProt P49137); assay: Inhibition of recombinant human MAPKAPK2 (46 to end residues) at 1 uM using KKLNRTLSVA as substrate incubated for 40 mins in presence of [gamma-33P]-ATP by scintillation counting method relative to control
[11] = biological target: Dual specificity mitogen-activated protein kinase kinase 2 (Homo sapiens) (UniProt P36507); assay: Inhibition of recombinant human full length MEK2 at 1 uM using MBP as substrate incubated for 40 mins in presence of [gamma-33P]-ATP by scintillation counting method relative to control
[12] = biological target: Myosin light chain kinase 2, skeletal/cardiac muscle (Homo sapiens) (UniProt Q9H1R3); assay: Inhibition of recombinant human full length MYLK2 at 1 uM using KKLNRTLSFAEPG as substrate incubated for 40 mins in presence of [gamma-33P]-ATP by scintillation counting method relative to control
[13] = biological target: Ribosomal protein S6 kinase beta-1 (Homo sapiens) (UniProt P23443); assay: Inhibition of recombinant human p70S6K (1 to 421 residues) at 1 uM using KKRNRTLTV as substrate incubated for 40 mins in presence of [gamma-33P]-ATP by scintillation counting method relative to control
[14] = biological target: Serine/threonine-protein kinase PAK 6 (Homo sapiens) (UniProt Q9NQU5); assay: Inhibition of recombinant human PAK6 (382 to end residues) at 1 uM using RRRLSFAEPG as substrate incubated for 40 mins in presence of [gamma-33P]-ATP by scintillation counting method relative to control
[15] = tested on: Proto-oncogene tyrosine-protein kinase receptor Ret (Homo sapiens), P07949 [V804L]; assay: Inhibition of recombinant human RET V804L mutant (658 to end residues) at 1 uM using KKKVSRSGLYRSPSMPENLNRPR as substrate incubated for 40 mins in presence of [gamma-33P]-ATP by scintillation counting method relative to control
[16] = biological target: Serine/threonine-protein kinase 25 (Homo sapiens) (UniProt O00506); assay: Inhibition of recombinant human STK25 (1 to 308 residues) at 1 uM using RLGRDKYKTLRQIRQ as substrate incubated for 40 mins in presence of [gamma-33P]-ATP by scintillation counting method relative to control
[17] = biological target: Serine/threonine-protein kinase TAO2 (Homo sapiens) (UniProt Q9UL54); assay: Inhibition of recombinant human TAO2 (1 to 320 residues) at 1 uM using myelin basic protein as substrate incubated for 40 mins in presence of [gamma-33P]-ATP by scintillation counting method relative to control; in short: as §2
[18] = biological target: Serine/threonine-protein kinase TBK1 (Homo sapiens) (UniProt Q9UHD2); assay: Inhibition of recombinant human full length TBK1 at 1 uM using KRRRALS(p)VASLPGL as substrate incubated for 40 mins in presence of [gamma-33P]-ATP by scintillation counting method relative to control
[19] = biological target: Phosphatidylinositol 4-phosphate 3-kinase C2 domain-containing subunit alpha (Homo sapiens) (UniProt O00443); assay: Inhibition of recombinant human PI3KC2alpha (299 to end residues) at 1 uM using phosphatidylinositol as substrate incubated for 40 mins in presence of [gamma-33P]-ATP by scintillation counting method relative to control; in short: as §2
Phosphatidylinositol 4-phosphate 3-kinase C2 domain-containing subunit alpha (Homo sapiens), sequence (O00443 whole entry, the tested form may be a part): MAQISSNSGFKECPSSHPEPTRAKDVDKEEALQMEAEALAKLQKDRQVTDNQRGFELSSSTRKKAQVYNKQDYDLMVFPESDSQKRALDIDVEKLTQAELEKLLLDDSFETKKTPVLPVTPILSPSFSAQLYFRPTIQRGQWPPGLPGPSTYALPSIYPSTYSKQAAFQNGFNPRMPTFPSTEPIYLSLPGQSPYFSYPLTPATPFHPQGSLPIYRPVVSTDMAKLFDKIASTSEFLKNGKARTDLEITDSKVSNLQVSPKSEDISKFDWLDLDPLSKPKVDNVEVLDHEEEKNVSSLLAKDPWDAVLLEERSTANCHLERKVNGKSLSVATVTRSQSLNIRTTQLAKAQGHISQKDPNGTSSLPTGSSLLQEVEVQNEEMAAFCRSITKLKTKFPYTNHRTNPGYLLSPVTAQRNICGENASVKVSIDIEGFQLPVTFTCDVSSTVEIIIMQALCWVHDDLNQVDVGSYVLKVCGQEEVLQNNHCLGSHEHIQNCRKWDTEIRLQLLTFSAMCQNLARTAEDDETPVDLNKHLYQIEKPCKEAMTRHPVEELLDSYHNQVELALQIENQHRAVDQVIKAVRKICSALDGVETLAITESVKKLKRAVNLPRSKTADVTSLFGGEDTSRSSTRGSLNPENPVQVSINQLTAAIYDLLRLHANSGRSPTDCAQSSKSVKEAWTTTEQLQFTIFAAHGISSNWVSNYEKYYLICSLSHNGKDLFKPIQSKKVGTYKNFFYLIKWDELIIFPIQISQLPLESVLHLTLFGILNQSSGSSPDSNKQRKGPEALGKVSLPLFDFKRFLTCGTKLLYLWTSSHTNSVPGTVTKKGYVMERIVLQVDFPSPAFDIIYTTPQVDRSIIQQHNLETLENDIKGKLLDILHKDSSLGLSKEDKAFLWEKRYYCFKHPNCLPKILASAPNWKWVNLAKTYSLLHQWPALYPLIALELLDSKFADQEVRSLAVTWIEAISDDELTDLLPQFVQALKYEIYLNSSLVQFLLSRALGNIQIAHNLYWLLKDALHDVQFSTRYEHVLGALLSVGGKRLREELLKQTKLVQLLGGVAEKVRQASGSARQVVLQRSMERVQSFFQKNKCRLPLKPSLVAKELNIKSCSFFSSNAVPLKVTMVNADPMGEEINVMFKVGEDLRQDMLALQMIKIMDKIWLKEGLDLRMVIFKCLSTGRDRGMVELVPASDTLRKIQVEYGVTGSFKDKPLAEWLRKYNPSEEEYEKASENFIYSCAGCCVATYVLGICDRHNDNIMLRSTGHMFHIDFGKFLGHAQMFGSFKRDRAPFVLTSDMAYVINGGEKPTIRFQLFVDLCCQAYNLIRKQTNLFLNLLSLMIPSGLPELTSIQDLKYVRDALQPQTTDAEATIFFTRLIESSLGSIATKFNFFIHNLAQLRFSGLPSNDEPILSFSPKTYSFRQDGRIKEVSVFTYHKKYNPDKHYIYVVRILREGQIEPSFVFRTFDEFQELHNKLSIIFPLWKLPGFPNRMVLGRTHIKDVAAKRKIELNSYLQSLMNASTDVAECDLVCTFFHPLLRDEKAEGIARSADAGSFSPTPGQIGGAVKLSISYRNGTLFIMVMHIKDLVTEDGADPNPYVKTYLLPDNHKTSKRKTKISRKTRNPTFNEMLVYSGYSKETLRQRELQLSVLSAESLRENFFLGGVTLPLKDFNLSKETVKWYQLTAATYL

Serine/threonine-protein kinase TAO2 (Homo sapiens), sequence (Q9UL54 whole entry, the tested form may be a part): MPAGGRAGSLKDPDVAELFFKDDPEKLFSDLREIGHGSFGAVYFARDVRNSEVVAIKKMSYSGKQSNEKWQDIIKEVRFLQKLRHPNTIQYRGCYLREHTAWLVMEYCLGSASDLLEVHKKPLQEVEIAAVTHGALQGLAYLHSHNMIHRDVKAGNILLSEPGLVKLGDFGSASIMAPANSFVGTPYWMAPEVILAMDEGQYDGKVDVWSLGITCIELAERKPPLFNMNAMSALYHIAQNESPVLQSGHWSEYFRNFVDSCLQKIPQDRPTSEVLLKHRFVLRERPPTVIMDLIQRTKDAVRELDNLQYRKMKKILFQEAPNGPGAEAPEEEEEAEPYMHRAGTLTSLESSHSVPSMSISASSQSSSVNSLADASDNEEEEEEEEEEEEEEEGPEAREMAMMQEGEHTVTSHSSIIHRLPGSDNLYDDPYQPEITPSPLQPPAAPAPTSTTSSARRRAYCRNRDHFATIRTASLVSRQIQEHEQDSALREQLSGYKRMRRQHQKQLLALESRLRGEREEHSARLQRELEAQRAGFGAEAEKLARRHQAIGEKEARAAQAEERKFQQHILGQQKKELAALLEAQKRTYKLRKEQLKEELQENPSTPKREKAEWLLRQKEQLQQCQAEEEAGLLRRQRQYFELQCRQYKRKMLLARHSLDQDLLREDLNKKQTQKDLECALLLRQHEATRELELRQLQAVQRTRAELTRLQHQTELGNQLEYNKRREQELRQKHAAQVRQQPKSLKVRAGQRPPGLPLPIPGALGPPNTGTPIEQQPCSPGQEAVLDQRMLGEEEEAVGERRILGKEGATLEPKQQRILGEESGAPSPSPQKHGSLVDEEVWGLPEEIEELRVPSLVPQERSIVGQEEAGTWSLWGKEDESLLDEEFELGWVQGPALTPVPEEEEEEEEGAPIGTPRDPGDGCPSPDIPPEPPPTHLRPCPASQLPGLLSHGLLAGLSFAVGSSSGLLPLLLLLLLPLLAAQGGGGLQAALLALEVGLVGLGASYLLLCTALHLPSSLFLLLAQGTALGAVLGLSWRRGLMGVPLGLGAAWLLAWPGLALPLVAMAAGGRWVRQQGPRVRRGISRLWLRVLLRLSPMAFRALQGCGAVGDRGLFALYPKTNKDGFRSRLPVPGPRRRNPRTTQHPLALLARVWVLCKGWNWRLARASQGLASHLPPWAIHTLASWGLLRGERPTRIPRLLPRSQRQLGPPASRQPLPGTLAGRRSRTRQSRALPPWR
MAP kinase-activated protein kinase 2 (Homo sapiens), sequence (P49137 whole entry, looked up): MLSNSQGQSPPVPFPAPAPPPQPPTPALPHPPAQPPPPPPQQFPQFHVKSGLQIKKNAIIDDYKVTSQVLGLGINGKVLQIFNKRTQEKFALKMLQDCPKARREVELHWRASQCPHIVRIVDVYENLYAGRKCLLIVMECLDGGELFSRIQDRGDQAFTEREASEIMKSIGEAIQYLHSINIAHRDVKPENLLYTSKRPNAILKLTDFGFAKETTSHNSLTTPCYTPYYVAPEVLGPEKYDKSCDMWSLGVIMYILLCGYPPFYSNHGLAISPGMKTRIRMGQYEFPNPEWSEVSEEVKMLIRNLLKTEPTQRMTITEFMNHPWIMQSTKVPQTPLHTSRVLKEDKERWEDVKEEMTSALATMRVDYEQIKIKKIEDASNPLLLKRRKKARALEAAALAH
Proto-oncogene tyrosine-protein kinase receptor Ret (Homo sapiens), P07949 [V804L], sequence (P07949 whole entry V804L, the tested form may be a part): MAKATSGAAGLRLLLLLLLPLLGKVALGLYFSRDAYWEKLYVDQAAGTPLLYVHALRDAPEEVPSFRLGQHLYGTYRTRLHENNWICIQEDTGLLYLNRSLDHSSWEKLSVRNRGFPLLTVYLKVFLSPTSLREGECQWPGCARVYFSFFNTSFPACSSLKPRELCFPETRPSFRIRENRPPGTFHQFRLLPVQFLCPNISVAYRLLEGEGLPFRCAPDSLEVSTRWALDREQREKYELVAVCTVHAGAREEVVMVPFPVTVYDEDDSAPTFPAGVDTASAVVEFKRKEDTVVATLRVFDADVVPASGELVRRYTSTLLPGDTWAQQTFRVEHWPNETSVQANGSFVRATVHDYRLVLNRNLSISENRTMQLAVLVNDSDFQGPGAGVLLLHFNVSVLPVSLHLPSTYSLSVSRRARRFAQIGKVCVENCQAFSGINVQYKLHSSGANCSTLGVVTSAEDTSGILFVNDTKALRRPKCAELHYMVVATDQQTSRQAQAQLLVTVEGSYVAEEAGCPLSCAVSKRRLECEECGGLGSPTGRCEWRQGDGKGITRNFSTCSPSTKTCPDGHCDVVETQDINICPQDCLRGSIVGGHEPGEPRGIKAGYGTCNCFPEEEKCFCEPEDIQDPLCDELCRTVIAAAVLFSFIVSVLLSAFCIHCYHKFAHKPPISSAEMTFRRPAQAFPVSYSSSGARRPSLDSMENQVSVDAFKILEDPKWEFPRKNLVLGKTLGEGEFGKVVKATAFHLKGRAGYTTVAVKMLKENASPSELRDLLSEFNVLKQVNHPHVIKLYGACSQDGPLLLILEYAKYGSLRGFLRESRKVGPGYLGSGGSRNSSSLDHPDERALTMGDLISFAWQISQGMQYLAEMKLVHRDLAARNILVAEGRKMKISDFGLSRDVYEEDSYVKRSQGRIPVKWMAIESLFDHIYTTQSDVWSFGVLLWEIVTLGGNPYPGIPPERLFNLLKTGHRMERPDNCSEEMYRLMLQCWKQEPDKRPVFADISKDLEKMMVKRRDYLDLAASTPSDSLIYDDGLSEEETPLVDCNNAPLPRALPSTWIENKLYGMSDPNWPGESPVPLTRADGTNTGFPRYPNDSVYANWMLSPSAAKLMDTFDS
Serine/threonine-protein kinase PAK 6 (Homo sapiens), sequence (Q9NQU5 whole entry, looked up): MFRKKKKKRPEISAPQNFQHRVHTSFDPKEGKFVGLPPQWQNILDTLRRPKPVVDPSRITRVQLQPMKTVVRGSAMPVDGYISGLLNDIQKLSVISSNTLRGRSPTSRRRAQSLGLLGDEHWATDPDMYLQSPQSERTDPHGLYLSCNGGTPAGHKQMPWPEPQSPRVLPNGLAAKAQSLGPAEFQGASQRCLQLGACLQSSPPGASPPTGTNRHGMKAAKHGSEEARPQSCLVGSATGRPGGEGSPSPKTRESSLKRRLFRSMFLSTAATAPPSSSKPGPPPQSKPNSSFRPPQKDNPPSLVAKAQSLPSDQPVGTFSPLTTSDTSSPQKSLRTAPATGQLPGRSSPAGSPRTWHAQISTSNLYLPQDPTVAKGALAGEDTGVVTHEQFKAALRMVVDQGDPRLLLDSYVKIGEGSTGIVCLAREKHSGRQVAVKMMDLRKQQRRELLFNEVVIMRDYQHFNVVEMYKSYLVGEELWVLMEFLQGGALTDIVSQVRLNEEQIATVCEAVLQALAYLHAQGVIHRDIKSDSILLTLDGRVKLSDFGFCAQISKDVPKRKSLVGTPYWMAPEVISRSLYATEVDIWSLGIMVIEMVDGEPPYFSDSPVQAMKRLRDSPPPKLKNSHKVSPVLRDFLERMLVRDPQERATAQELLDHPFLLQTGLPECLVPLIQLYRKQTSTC

Row | SMILES | Activity (HeLa [1]) | Activity (SiHa) | Activity (HeLa [2]) | inhibition [3] [%] | inhibition [4] [%] | inhibition [5] [%] | inhibition [6] [%] | inhibition [7] [%] | inhibition [8] [%] | inhibition [9] [%] | inhibition [10] [%] | inhibition [11] [%] | inhibition [12] [%] | inhibition [13] [%] | inhibition [14] [%] | inhibition [15] [%] | inhibition [16] [%] | inhibition [17] [%] | inhibition [18] [%] | inhibition [19] [%]
1 | COc1cc2nccc(Oc3ccc(NC(=O)C4(C(=O)Nc5ccc(F)cc5)CC4)cc3)c2cc1OC [CABOZANTINIB] | Active | Active | Active |  |  |  |  |  |  |  |  |  |  |  |  |  |  |  |  | 
2 | Cc1ccc(NC(=O)C2(C(=O)Nc3ccc(Nc4ncc(F)c(-c5cc(F)c6nc(C)n(C(C)C)c6c5)n4)cc3)CC2)cc1 |  |  |  | 65 | 28 | 89 | 0 | 0 | 72 | 8 | 12 | 14 | 30 | 63 | 12 | 42 | 26 | 0 | 9 | 0
